Converted amounts (≈) assume the structure as drawn.
Legend:
THP-1 [1] = test: Cytotoxicity against human THP1 cells at 10 uM; format: functional
Procedure, shortened: (§1)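 PMA-differentiated THP-1 cells in RPMI 1640 with 10% FBS were pretreated 30 min at 37 °C with compound or vehicle (0.5% DMSO). They were then stimulated with LPS for 24 h at 37 °C, 5% CO2. Viability was scored with CCK-8 in the same wells as the cytokine assay.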

THP-1 [2] = test: Antiinflammatory activity in human THP1 cells assessed as inhibition of IL6 at 10 uM by ELISA; format: functional
Procedure, shortened: (§2)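 THP-1 cells grown in RPMI 1640 with 10% FBS, penicillin and streptomycin, then differentiated with PMA. After plating, cells took test compound or vehicle (0.5% DMSO) for 30 min at 37 °C. LPS (E. coli 0127:B8) was then added and plates were kept 24 h at 37 °C, 5% CO2. Supernatant TNF-α and IL-6 measured by ELISA. Percent inhibition was taken against control, and IC50 by nonlinear regression.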

THP-1 [3] = test: Antiinflammatory activity in human THP1 cells assessed as inhibition of LPS-induced TNFalpha at 10 uM by ELISA; format: functional; procedure, shortened: as §2
Phosphodiesterase 4 = Phosphodiesterase 4 (Homo sapiens, UniProt P27815+Q08499+Q07343+Q08493); test: Inhibition of PDE4 in human U937 cells by cAMP SPA enzyme assay; format: cell-based; settings: u-937
PBMC = test: Antiinflammatory activity in […] PBMC assessed as inhibition of LPS-induced TNFalpha by ELISA; format: functional, cell-based; settings: Homo sapiens
THP-1 [4] = test: Antiinflammatory activity in human THP1 cells assessed as inhibition of LPS-induced TNFalpha at 30 uM by ELISA; format: functional; procedure, shortened: as §2
Trypanosoma cruzi = test: Antichagasic activity against Trypanosoma cruzi; format: functional, organism-based
[5] = target: Cyclin-dependent kinase 1/cyclin B1 (Homo sapiens, UniProt P06493); test: Inhibition of CDK1/cyclinB; format: protein-complex assay
Candida albicans = test: Antimicrobial activity against Candida albicans; format: functional, organism-based
Escherichia coli = test: Antimicrobial activity against Escherichia coli; format: functional, organism-based
[6] = target: Mitogen-activated protein kinase 14 (Homo sapiens, UniProt Q16539); test: Inhibition of p38alpha MAPK
Mus musculus = test: Inhibition of LPS-induced TNFalpha release in mouse at 20 mg/kg, po; format: functional
THP-1 [7] = test: Cytotoxicity against human THP1 cells; format: functional, cell-based; procedure, shortened: as §1
THP-1 [8] = test: Antiinflammatory activity in human THP1 cells assessed as inhibition of LPS-induced IL6 by ELISA; format: functional, cell-based; procedure, shortened: as §2
THP-1 [9] = test: Antiinflammatory activity in human THP1 cells assessed as inhibition of LPS-induced TNFalpha by ELISA; format: functional, cell-based; procedure, shortened: as §2
THP-1 [10] = test: Antiinflammatory activity in human THP1 cells assessed as inhibition of LPS-induced IL6 at 1 uM by ELISA; format: functional; procedure, shortened: as §2
THP-1 [11] = test: Cytotoxicity against human THP1 cells at 1 uM; format: functional; procedure, shortened: as §1
THP-1 [12] = test: Antiinflammatory activity in human THP1 cells assessed as inhibition of LPS-induced TNFalpha at 1 uM by ELISA; format: functional; procedure, shortened: as §2

Chain of Mitogen-activated protein kinase 14 (Q16539 whole entry): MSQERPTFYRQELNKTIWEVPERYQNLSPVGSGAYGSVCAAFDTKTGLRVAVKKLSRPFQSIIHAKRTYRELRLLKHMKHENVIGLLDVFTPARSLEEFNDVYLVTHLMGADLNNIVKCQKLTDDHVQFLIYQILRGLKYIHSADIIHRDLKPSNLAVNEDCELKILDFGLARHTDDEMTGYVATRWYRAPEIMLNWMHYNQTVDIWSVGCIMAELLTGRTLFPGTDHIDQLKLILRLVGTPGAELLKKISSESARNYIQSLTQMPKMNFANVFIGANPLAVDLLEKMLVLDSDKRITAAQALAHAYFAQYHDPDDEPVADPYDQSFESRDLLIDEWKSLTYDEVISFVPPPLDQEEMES
Chain of Cyclin-dependent kinase 1/cyclin B1 (P06493 whole entry): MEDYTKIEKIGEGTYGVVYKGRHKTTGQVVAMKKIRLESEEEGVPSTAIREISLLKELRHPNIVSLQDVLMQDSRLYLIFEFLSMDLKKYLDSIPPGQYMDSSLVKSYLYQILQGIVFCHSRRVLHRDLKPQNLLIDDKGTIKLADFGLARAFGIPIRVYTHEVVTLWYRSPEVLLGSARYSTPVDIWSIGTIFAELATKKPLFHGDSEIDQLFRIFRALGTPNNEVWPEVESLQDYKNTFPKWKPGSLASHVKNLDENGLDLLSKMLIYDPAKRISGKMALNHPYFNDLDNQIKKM
Chain of Cyclin-dependent kinase 1/cyclin B1 (P14635 whole entry, further chain): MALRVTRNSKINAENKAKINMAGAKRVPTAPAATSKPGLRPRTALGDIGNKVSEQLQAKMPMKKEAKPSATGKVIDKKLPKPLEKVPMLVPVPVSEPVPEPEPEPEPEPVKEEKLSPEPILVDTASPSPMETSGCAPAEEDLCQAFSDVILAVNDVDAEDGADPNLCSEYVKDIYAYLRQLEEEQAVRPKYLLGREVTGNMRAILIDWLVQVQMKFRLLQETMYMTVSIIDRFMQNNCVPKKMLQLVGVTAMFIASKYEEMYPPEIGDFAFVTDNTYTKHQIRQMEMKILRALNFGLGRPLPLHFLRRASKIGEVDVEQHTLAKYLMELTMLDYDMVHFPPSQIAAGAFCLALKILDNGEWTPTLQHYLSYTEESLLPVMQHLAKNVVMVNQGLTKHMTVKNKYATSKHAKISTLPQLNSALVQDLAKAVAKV

Compound	inhibition at 10 µM (THP-1 [1])	inhibition at 10 µM (THP-1 [2])	inhibition at 10 µM (THP-1 [3])	further results
O=c1[nH]c(=O)c2cc(CCCO)cnc2[nH]1	12%	37%	0%	
OCCCc1cnc2ncnn2c1	0%	43%	4%	
Cc1ccc(-c2cc3ncc(C(=O)c4cc(C)ccc4O)cn3n2)cc1	5%	9%	0%	
CCn1ncc2cc(CCCO)cnc21	8%	45%	0%	
COc1ccc(-c2nn(-c3ccccc3)c3ncc(C(=O)c4cc(C)ccc4O)cc23)cc1	27%	49%	0%	
Cc1ccc(O)c(C(=O)c2cnc3[nH]c(=O)[nH]c(=O)c3c2)c1	0%	39%	6%	
CCn1ncc2c(-c3cncc(Br)c3)c(C#N)c(C)nc21				IC50 (Phosphodiesterase 4): > 1000 nM; IC50 (PBMC): 27 nM
COC[C@H](O)[C@@H](OC)[C@@H](OC)C1=CC2C(C)=NN(C)C2N=C1 (some centres not stated)	5%	35%	20%	inhibition at 30 µM (THP-1 [4]): 30%
CCO[C@@H](C1=CC2C(C)=NN(c3ccccc3)C2N=C1)[C@H](O)[C@@H](O)COC (some centres not stated)	8%	43%	2%	
COc1ccc(-c2nn(-c3ccccc3)c3ncc(CCCO)cc23)cc1	10%	36%	12%	
CCO[C@@H](C1=CC2C(c3ccc(O)cc3)=NN(c3ccccc3)C2N=C1)[C@H](O)[C@@H](O)CO (some centres not stated)	5%	40%	0%	
Cc1nn(-c2ccccc2)c2ncc(CCCO)cc12	16%	19%	8%	
Cc1cc(C)c(O)c(C(=O)c2cnc3c(c2)c(C)nn3-c2ccccc2)c1	14%	44%	0%	
Cc1ccc(O)c(C(=O)c2cnc3c(c2)c(C)nn3C)c1	41%	60%	0%	
OCCCc1cnc2nc3ccccc3n2c1	9%	18%	0%	
Cc1ccc(O)c(C(=O)c2cnc3onc(-c4ccccc4)c3c2)c1	25%	63%	0%	
Cc1ccc(O)c(C(=O)c2cnc3c(c2)c(C)nn3-c2ccccc2)c1	39%	54%	0%	
Cc1nn(-c2ccccc2)c2nc(-c3ccccc3)cc(C(=O)N/N=C/c3ccc(O)cc3)c12				IC50 (Trypanosoma cruzi): 1.9 µg/mL (≈ 4.25 µM)

Compound	inhibition at 10 µM (THP-1 [1])	inhibition at 10 µM (THP-1 [2])	inhibition at 10 µM (THP-1 [3])	further results
CCO[C@@H](C1=CC2C(C)=NN(c3ccccc3)C2N=C1)[C@H](OC)[C@@H](O)COC (some centres not stated)	4%	44%	19%	inhibition at 30 µM (THP-1 [4]): 30%
CCn1ncc2c(-c3cncc(C)c3)c(/C=C/C(=O)O)cnc21				IC50 (Phosphodiesterase 4): > 1000 nM; IC50 (PBMC): 15.7 nM
CC(=O)OCCCc1cnc2ccnn2c1	0%	66%	13%	
Cc1nn(C)c2ncc(CCCO)cc12	7%	27%	6%	
Cc1ccc(-c2cc3ncc(CCCO)cn3n2)cc1	9%	0%	0%	
CC(=O)OCCCc1cnc2ncnn2c1	0%	45%	7%	
CCn1ncc2cc(CCCOC(C)=O)cnc21	13%	16%	0%	
CCNCc1cncc(-c2cnc3c(c2)C(c2nc4cc(F)ccc4[nH]2)N=N3)c1 (configuration not stated)				IC50 [5]: 0.7 nM
CCO[C@@H](C1=CC2C(C)=NN(c3ccccc3)C2N=C1)[C@H](O)[C@@H](O)CO (some centres not stated)	9%	44%	3%	
COc1cc(-c2cc(-c3ccc(Cl)c(Cl)c3)nc3[nH]nc(C)c23)cc(OC)c1OC				IC50 (Candida albicans): 18000 nM; IC50 (Escherichia coli): 22000 nM
COc1ccc(C(=O)NN2CCOCC2)cc1-c1n[nH]c2nc(Nc3ccc(F)cc3F)ccc12				IC50 [6]: 0.7 nM; inhibition in vivo at 20 mg/kg (Mus musculus): 97%
Cc1nn(C)c2ncc(C(=O)c3cc(F)ccc3O)cc12	19%	34%	0%	
Cc1ccc(O)c(C(=O)c2cnc3onc(C)c3c2)c1	16%	58%	5%	IC50 (THP-1 [7]): > 100000 nM; IC50 (THP-1 [8]): 160 nM; IC50 (THP-1 [9]): > 100000 nM
COC[C@H](O)[C@@H](OC)[C@@H](OC)c1cnc2cc(-c3ccc(C)cc3)nn2c1	3%	34%	18%	inhibition at 30 µM (THP-1 [4]): 30%
Cc1ccc(O)c(C(=O)c2cnc3nc4ccccc4n3c2)c1	37%	32%	5%	
CCO[C@@H](C1=CC2C(c3ccc(OC)cc3)=NN(c3ccccc3)C2N=C1)[C@H](OC)[C@@H](O)COC (some centres not stated)	6%	35%	15%	inhibition at 30 µM (THP-1 [4]): 30%
C[C@@H]1C[C@H]2[C@@H]3CCC4=CC(=O)C=C[C@]4(C)[C@@]3(F)[C@@H](O)C[C@]2(C)[C@@]1(O)C(=O)CO [DEXAMETHASONE]				IC50 (THP-1 [7]): > 100000 nM; inhibition at 1 µM (THP-1 [10]): 94%; inhibition at 1 µM (THP-1 [11]): 0%; IC50 (THP-1 [8]): 7 nM; inhibition at 1 µM (THP-1 [12]): 72%; IC50 (THP-1 [9]): 50 nM
